From article PMC9177108 (The Oncologist, 2022)

Experiments:
[1] = test system: patients with recurrent and metastatic nasopharyngeal carcinoma (RM-NPC); assay: Antitumor efficacy; type: in vivo, human
In short: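 Patients with pretreated RM-NPC were randomised to two arms, each evaluated separately (10 per arm). Both arms took test compound 10 mg orally daily: intermittent arm 3 weeks on/1 week off, continuous arm daily on a 4-week cycle. The investigator assessed response by RECIST 1.1. ORR was CR or PR as best overall response. DCR was confirmed CR, confirmed PR or SD lasting ≥4 weeks from randomisation.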

[2] = Plasma pharmacokinetics; type: in vivo, human; details: for AUC(0-t) / AUC / Vd/F / half-life / k el / Cmax / concentration at 15 day / MRT: human, plasma, 10 mg; for AUC: AUCss; for Vd/F: V z/F; for Cmax: C max; for concentration at 15 day: Css; for Css, max, Mean ± SD: C1D15, 10 mg p.o.
In short: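 Test compound was given at 10 mg orally, either continuously daily or 3 weeks on/1 week off. Plasma PK was sampled on cycle 1 day 1 after a single dose for Tmax, Cmax, AUC0-24h, AUC0-t, AUC0-∞, λz, t1/2, CL/F, Vz/F, %AUCex and MRT. After multiple doses, steady-state parameters were Css max/min/avg, Tss,max, AUCss, CLss/F, Vss/F, %Fluctuation and accumulation ratios. […]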

[3] = oral, GeoMean(%CVb), single dose, C1D1, continuous arm (n = 5)
[4] = oral, GeoMean(%CVb), single dose, C1D1, intermittent arm (n = 4)
[5] = multiple dose, C1D15, continuous arm (n=5)
[6] = multiple dose, C1D15, intermittent arm (n=4)
[7] = single dose, C1D1, continuous arm (n = 5)
[8] = single dose, C1D1, intermittent arm (n = 4)

SMILES: CNC(=O)c1cccc2cc(Oc3ccnc4cc(OCC5(N)CC5)c(OC)cc34)ccc12 [Lucitanib]
- ORR ([1]; intermittent arm, n = 10, listed as lucitanib): 10%
- sustained response, patients still on treatment ([1]; two responders still on treatment at last follow-up): > 3 years
- time at which steady state is reached (trough levels) ([2]; 10 mg p.o. once daily): ≤ 15 days
- AUC(0-t) ([2]; AUC0-t, GeoMean(%CVb), single dose, C1D1, continuous arm (n = 5)): 2370 ng·h/mL
- AUC(0-t) ([2]; AUC0-t, GeoMean(%CVb), single dose, C1D1, intermittent arm (n = 4)): 2720 ng·h/mL
- AUC ([2]; GeoMean(%CVb), multiple dose, C1D15, continuous arm (n=5)): 6170 ng·h/mL
- AUC ([2]; GeoMean(%CVb), multiple dose, C1D15, intermittent arm (n=4)): 9160 ng·h/mL
- AUC ([2]; Mean ± SD, multiple dose, C1D15, continuous arm (n=5)): 6670 ± 2630 ng·h/mL
- AUC ([2]; Mean ± SD, multiple dose, C1D15, intermittent arm (n=4)): 9680 ± 3710 ng·h/mL
- Vd/F ([2]; GeoMean(%CVb), single dose, C1D1, continuous arm (n = 5)): 68 L
- Vd/F ([2]; GeoMean(%CVb), single dose, C1D1, intermittent arm (n = 4)): 58.1 L
- Vd/F ([2]; Mean ± SD, single dose, C1D1, continuous arm (n = 5)): 75.2 ± 40.2 L
- Vd/F ([2]; Mean ± SD, single dose, C1D1, intermittent arm (n = 4)): 60.8 ± 19.8 L
- half-life ([2]; t 1/2, GeoMean(%CVb), single dose, C1D1, continuous arm (n = 5)): 21.9 h
- half-life ([2]; t 1/2, GeoMean(%CVb), single dose, C1D1, intermittent arm (n = 4)): 22.1 h
- half-life ([2]; t 1/2, Mean ± SD, single dose, C1D1, continuous arm (n = 5)): 23.8 ± 11.8 h
- half-life ([2]; t 1/2, Mean ± SD, single dose, C1D1, intermittent arm (n = 4)): 24.8 ± 15.5 h
- k el ([2]; λ z, GeoMean(%CVb), single dose, C1D1, continuous arm (n = 5)): 8.33e-06 s⁻¹
- k el ([2]; λ z, GeoMean(%CVb), single dose, C1D1, intermittent arm (n = 4)): 8.33e-06 s⁻¹
- k el ([2]; λ z, Mean ± SD, single dose, C1D1, continuous arm (n = 5)): 8.33e-06 s⁻¹
- k el ([2]; λ z, Mean ± SD, single dose, C1D1, intermittent arm (n = 4)): 8.33e-06 s⁻¹
- k el ([2]; λz, Mean ± SD, multiple dose, C1D15, continuous arm (n=5)): 5.56e-06 s⁻¹
- k el ([2]; λz, Mean ± SD, multiple dose, C1D15, intermittent arm (n=4)): 5.56e-06 s⁻¹
- AUC(0-t) ([2]; oral, AUC0-24h, GeoMean(%CVb), single dose, C1D1, continuous arm (n = 5)): 2410 ng·h/mL
- AUC(0-t) ([2]; oral, AUC0-24h, GeoMean(%CVb), single dose, C1D1, intermittent arm (n = 4)): 2770 ng·h/mL
- AUC(0-t) ([2]; oral, AUC0-24h, Mean ± SD, single dose, C1D1, continuous arm (n = 5)): 2560 ± 858 ng·h/mL
- AUC(0-t) ([2]; oral, AUC0-24h, Mean ± SD, single dose, C1D1, intermittent arm (n = 4)): 3110 ± 1890 ng·h/mL
- AUC(0-t) ([2]; oral, AUC0-t, Mean ± SD, single dose, C1D1, continuous arm (n = 5)): 2510 ± 834 ng·h/mL
- AUC(0-t) ([2]; oral, AUC0-t, Mean ± SD, single dose, C1D1, intermittent arm (n = 4)): 3030 ± 1750 ng·h/mL
- Cmax [2, 3]: 261 ng/mL
- Cmax [2, 4]: 228 ng/mL
- concentration at 15 day ([2]; oral, avg, GeoMean(%CVb), multiple dose, C1D15, continuous arm (n=5)): 257 ng/mL
- concentration at 15 day ([2]; oral, avg, GeoMean(%CVb), multiple dose, C1D15, intermittent arm (n=4)): 382 ng/mL
- concentration at 15 day ([2]; oral, avg, Mean ± SD, multiple dose, C1D15, continuous arm (n=5)): 278 ± 110 ng/mL
- concentration at 15 day ([2]; oral, avg, Mean ± SD, multiple dose, C1D15, intermittent arm (n=4)): 403 ± 155 ng/mL
- concentration at 15 day ([2]; oral, min, GeoMean(%CVb), multiple dose, C1D15, continuous arm (n=5)): 176 ng/mL
- concentration at 15 day ([2]; oral, min, GeoMean(%CVb), multiple dose, C1D15, intermittent arm (n=4)): 284 ng/mL
- concentration at 15 day ([2]; oral, min, Mean ± SD, multiple dose, C1D15, continuous arm (n=5)): 203 ± 93.5 ng/mL
- concentration at 15 day ([2]; oral, min, Mean ± SD, multiple dose, C1D15, intermittent arm (n=4)): 303 ± 118 ng/mL
- MRT [2, 3]: 32.2 h
- MRT [2, 4]: 32.6 h
- MRT ([2]; oral, Mean ± SD, single dose, C1D1, continuous arm (n = 5)): 34.2 ± 14.3 h
- MRT ([2]; oral, Mean ± SD, single dose, C1D1, intermittent arm (n = 4)): 36.3 ± 21.6 h
- k el ([2]; oral, λz, GeoMean(%CVb), multiple dose, C1D15, continuous arm (n=5)): 2.78e-06 s⁻¹
- k el ([2]; oral, λz, GeoMean(%CVb), multiple dose, C1D15, intermittent arm (n=4)): 5.56e-06 s⁻¹
- Css, max, Mean ± SD ([2]; multiple dose, continuous arm (n=5)): 482.80 ± 271.81 ng/mL
- Css, max, Mean ± SD ([2]; multiple dose, intermittent arm (n=4)): 608.50 ± 169.48 ng/mL
- %Fluctuation, GeoMean(%CVb) [2, 5]: 90.75(63.71) %
- %Fluctuation, Mean ± SD [2, 5]: 104.26 ± 61.47%
- CLss/F, GeoMean(%CVb) [2, 5]: 1.62(49.01) L/hour
- CLss/F, Mean ± SD [2, 5]: 1.78 ± 0.93 L/h
- Css, max, GeoMean(%CVb) [2, 5]: 435.78(50.87) ng/mL
- R ac, AUC (accumulation ratio based on AUC), Mean ± SD [2, 5]: 2.62 ± 0.55
- R ac, Cmax (accumulation ratio based on Cmax), Mean ± SD [2, 5]: 1.98 ± 1.20
- Tss, max, Median [2, 5]: 2.97 h
- %Fluctuation, GeoMean(%CVb) [2, 6]: 79.03(27.10) %
- %Fluctuation, Mean ± SD [2, 6]: 81.15 ± 21.54%
- CLss/F, GeoMean(%CVb) [2, 6]: 1.09(40.16) L/hour
- CLss/F, Mean ± SD [2, 6]: 1.15 ± 0.45 L/h
- Css, max, GeoMean(%CVb) [2, 6]: 590.42(29.26) ng/mL
- R ac, AUC (accumulation ratio based on AUC), Mean ± SD [2, 6]: 3.38 ± 0.84
- R ac, Cmax (accumulation ratio based on Cmax), Mean ± SD [2, 6]: 2.67 ± 0.69
- Tss, max, Median [2, 6]: 1.98 h
- %AUCex, GeoMean(%CVb) [2, 7]: 47.22(22.24) %
- %AUCex, Mean ± SD [2, 7]: 48.16 ± 10.87%
- CL/F, GeoMean(%CVb) [2, 7]: 2.15(57.72) L/hour
- CL/F, Mean ± SD [2, 7]: 2.44 ± 1.5048 L/h
- %AUCex, GeoMean(%CVb) [2, 8]: 46.33(29.69) %
- %AUCex, Mean ± SD [2, 8]: 47.96 ± 15.75%
- CL/F, GeoMean(%CVb) [2, 8]: 1.83(105.30) L/hour
- CL/F, Mean ± SD [2, 8]: 2.24 ± 1.21 L/h
- exposure (Cmax, AUC0-24h) at steady state relative to day 1 ([2]; steady state vs day 1, 10 mg p.o.): two to three times
